hERG protect: shields human hERG channel from block by proarrhythmic agents. CHO-hERG, FluxOR thallium flux, dofetilide IC70 present. activation (rescue from dofetilide block), less the hit threshold, % at 10 µM. Q12809. AID 1511. 0.51% of 310,000 active;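 active means activation above the mean of controls blocked by dofetilide plus 5 SD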;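 further: thallium influx through hERG after potassium depolarization seen as dye fluorescence rise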
Target sequence (Q12809 whole entry, looked up): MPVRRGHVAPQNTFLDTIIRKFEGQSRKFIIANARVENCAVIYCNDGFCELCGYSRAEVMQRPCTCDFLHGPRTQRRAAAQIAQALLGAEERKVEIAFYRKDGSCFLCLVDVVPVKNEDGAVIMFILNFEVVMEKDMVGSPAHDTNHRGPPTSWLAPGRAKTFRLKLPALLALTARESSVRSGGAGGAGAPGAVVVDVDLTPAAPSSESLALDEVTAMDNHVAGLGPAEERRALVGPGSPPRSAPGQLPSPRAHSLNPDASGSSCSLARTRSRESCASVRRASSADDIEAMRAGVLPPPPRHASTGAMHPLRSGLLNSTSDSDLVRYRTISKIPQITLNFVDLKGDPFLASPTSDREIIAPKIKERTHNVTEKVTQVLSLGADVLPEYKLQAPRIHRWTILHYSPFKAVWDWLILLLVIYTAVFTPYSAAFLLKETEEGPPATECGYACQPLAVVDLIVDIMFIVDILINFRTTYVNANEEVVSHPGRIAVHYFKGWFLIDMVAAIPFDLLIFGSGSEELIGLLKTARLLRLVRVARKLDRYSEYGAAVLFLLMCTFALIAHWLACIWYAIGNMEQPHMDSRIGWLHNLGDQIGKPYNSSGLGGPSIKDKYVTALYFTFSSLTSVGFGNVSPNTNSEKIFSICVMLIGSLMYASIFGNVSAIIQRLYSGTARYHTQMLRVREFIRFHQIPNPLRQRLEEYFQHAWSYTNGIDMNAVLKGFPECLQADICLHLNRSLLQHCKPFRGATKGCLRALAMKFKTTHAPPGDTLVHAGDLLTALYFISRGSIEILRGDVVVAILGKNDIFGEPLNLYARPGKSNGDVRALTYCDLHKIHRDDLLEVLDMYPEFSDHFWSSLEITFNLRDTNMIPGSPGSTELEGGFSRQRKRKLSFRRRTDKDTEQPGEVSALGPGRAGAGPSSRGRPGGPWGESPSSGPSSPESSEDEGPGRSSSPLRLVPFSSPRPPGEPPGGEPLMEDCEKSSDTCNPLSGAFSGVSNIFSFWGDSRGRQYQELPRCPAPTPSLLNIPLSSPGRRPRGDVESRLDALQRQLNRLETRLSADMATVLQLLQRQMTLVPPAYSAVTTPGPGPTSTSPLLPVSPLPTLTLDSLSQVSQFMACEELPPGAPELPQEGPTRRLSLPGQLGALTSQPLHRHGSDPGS
KCNK9 block: human KCNK9 channel inhibition | Q9NPC2 | B-score at 10 µM | 1.2% of 310,000 active | AID 488922 | HEK293 KCNK9, FluxOR thallium flux fluorescence; active compounds read low;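 active means ratio B-score over 3 SD below the library mean, with starting fluorescence within 5 SD of its mean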;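 further: negative B-score means less thallium flux so channel inhibition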
KCNQ1 inh: human KCNQ1 channel inhibition; P51787; CHO-K1 KCNQ1, FluxOR thallium flux fluorescence; active compounds read high; B-score at 10 µM; 1.3% of 310,000 active; AID 2642;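 active means compounds whose thallium flux B-score, printed positive for inhibition, exceeds three library SD while starting fluorescence stays within three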;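 further: channel opened by potassium depolarization with thallium stimulus after 20 min compound exposure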
KCNQ1 pot: human KCNQ1 channel potentiation or activation | P51787 | CHO-K1 KCNQ1, thallium flux FluxOR fluorescence; active compounds read high | B-score at 10 µM | 0.35% of 310,000 active | AID 2648;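 active means fluorescence ratio B-score, a plate-corrected score, at least three library SD, with initial intensity B-score within 5 SD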
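Schedule – 37 °C overnight plating, 90-min dark dye load, 20-min compound pretreatment · System – stable KCNQ1 CHO-K1 line · Probe or stimulus – thallium- and potassium-containing depolarizing buffer · Measured by – kinetic FluxOR fluorescence, 10 s baseline plus 110 s post-stimulus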
PHOSPHO1 inh: inhibitors of human PHOSPHO1 phosphatase; inhibition, % at 13.3 µM; 1.1% of 290,000 active; AID 1565; Q8TCT1; recombinant PHOSPHO1, absorbance phosphatase assay; in the data active means inhibition above about 60%
KCNK3 block: human KCNK3 channel inhibition, primary screen | O14649 | CHO-KCNK3 thallium flux, FluxOR fluorescence; active compounds read low | B-score at 10 µM | 0.84% of 340,000 active;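 active means B-score under library mean minus 4 SD, starting fluorescence ratio at most library mean plus 5 SD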;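 further: more negative B-score means stronger inhibition of thallium flux through KCNK3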
An asterisk follows results filed as active; i = inactive; nt = no result given. A selection: hits, their analogues and other compounds. The true share with any hit is near 4%.

SMILES | hERG protect | KCNK9 block | KCNQ1 inh | KCNQ1 pot | PHOSPHO1 inh | KCNK3 block
COc1ccccc1/C=C/C=C1\Oc2c(ccc(O)c2CN(C)C)C1=O | -26 | i | 10* | i | 24 | i
O=C(Cn1c(=S)[nH]c2ccccc21)c1ccccc1 | -3 | i | i | i | 22 | i
COc1cc(NC(=O)N[C@@H](Cc2c[nH]c3ccccc23)C(=O)O)c(C(=O)O)cc1OC | 0 | i | i | i | 11 | i
OC[C@H]1O[C@H](OC[C@H]2O[C@H](OC[C@H]3O[C@H](O[C@]4(CO)O[C@H](CO)[C@@H](O)[C@@H]4O)[C@H](O)[C@@H](O)[C@@H]3O)[C@H](O)[C@@H](O)[C@H]2O)[C@H](O)[C@@H](O)[C@H]1O | -3 | i | i | 32* | nt | i
Cc1ccc(CNC(=O)C2CC(c3cccc([N+](=O)[O-])c3)=NO2)cc1 (stereo unspecified) | -5 | i | i | i | 18 | i
CC(C)CNC(=S)NNC(=O)c1ccc2c(c1)OCO2 | -7 | i | i | i | 62* | i
O=C(Nc1cccc(NC(=O)c2ccc(-c3cccc(Br)c3)o2)c1)c1ccco1 | -27 | -12* | i | i | -26 | i
N#Cc1cncc(C#Cc2ccccc2)c1 | -6 | i | i | i | nt | i
S=c1[nH]ncn1/N=C/c1cccc(Oc2ccccc2)c1 | -5 | i | i | i | 97* | i
COc1cc(NC(=O)CSc2ncnc3sc4c(c23)CCC(C)C4)c(C(=O)O)cc1OC (stereo unspecified) | 51* | i | i | 39* | 0 | i
C=C(C)CNC(=S)NNC(=O)CCn1c2ccc(Cl)cc2c2cc(Cl)ccc21 | -12 | i | i | i | -1 | i
COc1cc(/C=N/NS(=O)(=O)c2ccc(C)c([N+](=O)[O-])c2)cc([N+](=O)[O-])c1O | -3 | i | 6* | i | 30 | i
CCc1nnc(NC(=O)CSc2nnc(-c3ccco3)n2CC)s1 | -9 | i | i | i | 15 | i
Oc1ccc(Cl)cc1CNc1cccc2cccnc12 | -4 | -7.7* | i | i | 3 | i
CN(C)c1ccc(C=NNC(=S)Nc2ccc(F)cc2)cc1 | nt | nt | nt | nt | nt | i
O=[N+]([O-])c1cccc(/C=N/Nc2nc(N3CCOCC3)nc(N3CCOCC3)n2)c1 | -9 | i | i | i | -7 | i
COCCn1c(=S)[nH]c2sc3c(c2c1=O)CCCC3 | 17* | i | i | 30* | 28 | i
Cc1ccc(C(=O)Nc2cccc(C(=O)N/N=C/c3ccc(O)cc3)c2)cc1 | -11 | i | i | i | 39 | i
CC(Sc1nnc(COc2ccc3ccccc3c2)n1C)C(=O)O (stereo unspecified) | -6 | i | i | i | 76* | i
O=C(OCC(=O)N1CCN(C(=O)c2ccco2)CC1)c1cc(-c2ccccc2)nc2ccccc12 | -18 | i | i | i | 61* | i
O=c1c2cc(Cl)ccc2nc(-c2ccc(Cl)c(Cl)c2)n1O | 42* | i | i | 119* | 30 | i
CCOc1cc(C(c2c(C)[nH][nH]c2=O)c2c(C)[nH][nH]c2=O)ccc1OS(=O)(=O)c1ccccc1 | -11 | i | i | i | 3 | i
CC1=CC(C)(C)N2C(=O)C3(C(C#N)=C(N)Oc4cc(O)ccc43)c3cccc1c32 (stereo unspecified) | -16 | i | 6* | i | 4 | i
Cc1ccc(/C=C2/SC(=O)NC2=S)o1 | nt | nt | nt | nt | 68* | i
O=P(Cc1nnco1)(c1ccccc1)c1ccccc1 | -7 | i | i | i | 8 | i
SMILES | hERG protect | KCNK9 block | KCNQ1 inh | KCNQ1 pot | PHOSPHO1 inh | KCNK3 block
O=C(Nc1cccnc1)NC1CCCCC1 | -19 | i | i | i | 68* | i
CC(OC(=O)c1ccccc1NCCO)C(=O)Nc1ccc(S(=O)(=O)N2CCOCC2)cc1 (stereo unspecified) | -17 | i | i | i | nt | i
CCn1c(=O)c([N+](=O)[O-])c(Cl)c2ccccc21 | -29 | i | 7* | i | 24 | i
CCN(c1ccccc1)S(=O)(=O)c1c(C)noc1C | nt | nt | nt | nt | nt | i
CCn1cc(C(=O)NC2CCCc3c2cnn3-c2cccc(C)c2C)cn1 (stereo unspecified) | -16 | i | 8* | i | 32 | i
Cc1c(O)ccc(/C(Cc2ccc3ccccc3n2)=N\N)c1O | -8 | -7.9* | i | i | -1 | i
Cc1cc(/C=C\c2ccc3cc(N(C)C)ccc3[n+]2C)c(C)n1-c1ccccc1 | nt | nt | nt | nt | nt | -11*
CCOC(=O)c1c(NC(=S)Nc2ccc(OC)cc2)sc2c1CCC2 | -17 | i | i | i | 2 | i
COc1ccc(OC)c(-c2csc(NC(=O)CSc3ccccc3)n2)c1 | -20 | i | i | i | 4 | i
COCc1nnc(NC(=O)c2ccc(S(=O)(=O)N3CCCC3)cc2)o1 | -6 | i | i | i | 38 | i
CC(C)c1nc2sc3c(=S)nc[nH]c3c2c2c1CCC2 | 28* | i | i | 35* | -91 | i
COC(=O)c1nnn(-c2nonc2N)c1CSc1nc2ccccc2o1 | -2 | i | i | i | 26 | i
COc1cc(OC)cc(C(C)=O)c1 | 5.7* | i | i | i | 20 | i
CCOC(=O)c1c(N)sc2c1CCS(=O)(=O)C2 | -8 | i | i | i | 79* | i
Cc1cccc(NC(=O)/C(C#N)=C\c2ccc(C(=O)O)cc2)c1 | -9 | i | i | i | 23 | i
COc1ccc([C@H]2CC(=O)C=C(c3ccc(Cl)cc3C)C2)cc1 | nt | nt | nt | nt | nt | i
Cc1cccc2c(C(=O)O)cc(-c3cccnc3)nc12 | -5 | i | i | i | 9 | i
CCOc1ccc(/C=N/n2nnnc2N)cc1O | -8 | i | i | i | 62* | i
Cc1ccc(N(C(=O)c2csnn2)C(C(=O)NC2CCCC2)c2ccccn2)c(C)c1 (stereo unspecified) | -3 | i | i | i | 30 | i
O=Cc1ccc(N2N=C(c3ccccc3)CC2c2ccccc2)cc1 (stereo unspecified) | -14 | i | 8* | i | 2 | i
CC(C)(C)OC(=O)CNC(=O)c1nc[nH]c1C(=O)N1CCN(C(=O)OC(C)(C)C)CC1 | -4 | i | i | i | -7 | i

Source: PubChem BioAssay
